Source: PubChem BioAssay
PRMT1 inh – blocks human protein arginine methyltransferase 1; Q99873; recombinant PRMT1, activity-based probe fluorescence polarization; inhibition, % at 2.79 µM; 370,000 tested, 1.3% active; AID 652257;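 active = inhibition above about 21% made by adding two undisclosed values, limit read from the data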
HTRA1 inhibitor – HTRA1 (human) protease inhibition | recombinant HTRA1, FP-rhodamine activity-based probe, fluorescence polarization | inhibition, % at 5.96 µM | 340,000 tested, 0.5% active | Q92743 | AID 504803; in the data active = inhibition above about 36%
SIAE primary – inhibitors of human sialic acid acetylesterase SIAE. AID 1053197. Q9HAT2. inhibition, % at 9.66 µM. SIAE FP-Rh probe binding, fluorescence polarization. 370,000 tested, 0.69% active;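 active = inhibition above a cutoff: mean of compounds within the control limits plus 3 SD of those, cut at about 17% in these data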
TCR CD3 inh – blocks the human TCR-CD3 interaction | TAMRA-labeled TCR probe fluorescence, biochemical | 360,000 tested, 0.37% active | inhibition, % at 9.4 µM; in the data active = inhibition above about 19%;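 note: recombinant mutant TCR 2C K166C tagged with TAMRA read by polarization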
mABHD4 FP – inhibitors of mouse ABHD4; Q8VD66; purified mABHD4, FP-Rh probe fluorescence polarization; inhibition, % at 8.92 µM; 370,000 tested, 0.54% active; AID 720543;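 active = inhibition exceeding the mean over every tested compound plus 3 SD, cut at about 30% in these data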
Target sequence (Q8VD66 whole entry, looked up): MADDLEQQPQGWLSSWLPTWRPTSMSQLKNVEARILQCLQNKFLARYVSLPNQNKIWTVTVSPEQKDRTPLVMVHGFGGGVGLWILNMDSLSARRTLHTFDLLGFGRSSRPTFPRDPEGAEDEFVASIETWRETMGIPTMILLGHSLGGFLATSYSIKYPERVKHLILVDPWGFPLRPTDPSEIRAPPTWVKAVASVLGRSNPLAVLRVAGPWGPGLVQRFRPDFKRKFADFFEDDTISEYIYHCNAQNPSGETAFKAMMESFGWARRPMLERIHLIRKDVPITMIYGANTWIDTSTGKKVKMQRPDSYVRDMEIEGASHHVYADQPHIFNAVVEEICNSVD
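Assay system: Wild-type mouse ABHD4 protein | Medium: HEPES pH 7.0 buffer, 150 mM NaCl, 0.01% Pluronic F-127 | Incubation: Enzyme–compound pre-incubation 45 min, then probe 60 min, both 25 °C | Technique: Fluorescence polarization with parallel and perpendicular emission, 525/598 nm | Evaluation: % inhibition of FP-Rh probe binding versus controls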
ABHD4 confirm – ABHD4 (mouse) inhibition, FP confirmation; inhibition, % at 8.92 µM; AID 720658; shares compounds with mABHD4 FP; 1,800 tested, 55% active; purified mABHD4, FP-Rh probe fluorescence polarization;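 active = mean inhibition across replicates above the hit cutoff set in the primary screen, cut at about 30% in these data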
Each line names hits and unclear results; the compound was inactive in the other large screens (follow-up assays come after a bar, where shown). The list is not random: actives were taken first. Their share in the collection is about 2.7%.

CCc1cc(C(=O)NCC(c2ccco2)N2CCCCC2)sc1C (stereo not given)	none
C[C@@H]1CN([C@H](C)CO)C(=O)CCCn2nncc2CO[C@@H]1CN(C)C(=O)Nc1ccccc1	none (no result: HTRA1 inhibitor)
Cc1ccccc1OCC(=O)N/N=C1\CC(=O)CC(C)(C)C1	none
COC(=O)C1=C(C)N(Cc2ccccc2)C(=NCc2cccc(C(F)(F)F)c2)N[C@H]1c1cccc(F)c1	mABHD4 FP 37.5 | ABHD4 confirm 44.0
O=C(C1CCCN(S(=O)(=O)c2ccccc2[N+](=O)[O-])C1)N1CCN(Cc2ccccc2)CC1 (stereo not given)	none (no result: HTRA1 inhibitor, TCR CD3 inh)
COc1cc(CNc2ccc3[nH]c(=O)[nH]c3c2)cc(Cl)c1OCC(=O)NC(C)(C)C	mABHD4 FP 40 | ABHD4 confirm 36
Cc1nn(Cc2ccccc2)c2c1C(c1ccc(Cl)cc1)C(C#N)=C(N)O2 (stereo not given)	mABHD4 FP 34 | ABHD4 confirm inactive
C=CCN1C(=O)/C(=C2/Sc3ccccc3N2CC)SC1=S	none
CCOC(=O)c1c(C)nc(C)c(C(=O)OCC)c1-c1ccccc1	none (no result: PRMT1 inh, SIAE primary, TCR CD3 inh, mABHD4 FP)
N#CCC(=N)N1CCN(c2ccc(F)cc2)CC1	none
COc1cc2c(oc(=O)c3cc(C)cc(OC)c32)c2c(C3OC(C)C(O)C(C)(O)C3O)ccc(O)c12 (stereo not given)	mABHD4 FP 38 | ABHD4 confirm inactive
Cc1ccc(OC(=S)Nc2ccc(O)cc2)cc1	mABHD4 FP 44 | ABHD4 confirm inactive
O=C1NN(c2ccc(Cl)c(Cl)c2)C(=O)/C1=C/c1ccc(-c2ccccc2C(=O)O)o1	mABHD4 FP 31 | ABHD4 confirm 65
Cc1ccc2c(c1)c(Sc1ccccc1)c(CC(=O)O)n2C	mABHD4 FP 30 | ABHD4 confirm 35
COc1ccc(CCNC(=O)c2ccc(F)c(S(=O)(=O)N3CCCCC3)c2)cc1	none
CC1CCC/C(=N/Nc2nc3ccccc3s2)C1 (stereo not given)	mABHD4 FP 38 | ABHD4 confirm inactive
CCN(CC(=O)Nc1ccc2c(c1)OCCO2)CC(=O)Nc1ccccc1C(F)(F)F	mABHD4 FP 31.6 | ABHD4 confirm inactive
COc1ccc(OC)c(NC(=O)/C=C/c2ccc(S(=O)(=O)N3CCOCC3)cc2)c1	none
O=C(NNC(=O)c1nn(-c2ccc(F)cc2)ccc1=O)c1ccc(Cl)cc1	none (no result: HTRA1 inhibitor)
COc1ccccc1N1C(=O)C2C(c3ccc(F)cc3)NN(C(=O)c3ccc(C)cc3)C2C1=O (stereo not given)	mABHD4 FP 34 | ABHD4 confirm inactive
CCCCNc1c(-c2ccc(-c3ccc(C(C)=O)cc3)c(OC)c2)nc2cc(C)ccn12	mABHD4 FP 46 | ABHD4 confirm 56
O=C(O)CC(C(=O)O)N1C(=O)/C(=C/C=C/c2ccco2)SC1=S (stereo not given)	PRMT1 inh 54, mABHD4 FP 35 | ABHD4 confirm inactive
N#C/C(=C\c1ccc(-c2ccccc2)o1)C(=O)Nn1cnnc1	mABHD4 FP 47 | ABHD4 confirm inactive
CCCCCc1ccc(OCCCC[n+]2ccc(C)cc2)c(CCCCC)c1	mABHD4 FP 30 | ABHD4 confirm 36
COc1ccc(-n2c(CSc3ccc(Cl)cc3)n[nH]c2=S)cc1	none (no result: HTRA1 inhibitor)
CCOC(=O)C(=O)NCc1ccc(/C=C2/N=C(C)C(C(=O)OCC)=C2O)o1	none
COc1ccc(OC)c(NC(=O)Nc2ccc(O)c3ccccc23)c1	mABHD4 FP 33.0 | ABHD4 confirm 40.8
COC(=O)[C@]12C[C@H](CC(=O)NCC34CC5CC(CC(C5)C3)C4)C(=O)N(Cc3ccccc3)C1=C[C@H](C1CCCC1)O[C@@H]2C	none (no result: HTRA1 inhibitor)
COc1cc(Br)c(/C=C/c2ccc3cccc(O)c3n2)cc1OC	none
CCOC(=O)C1Nc2ccccc2C2C(O)C(O)CC12 (stereo not given)	PRMT1 inh 27, mABHD4 FP 51 | ABHD4 confirm inactive
CC(C)NC(=O)C1C(c2ccc(C(F)(F)F)cc2)=Nc2ccccc2N1C(=O)c1cccc(C(F)(F)F)c1 (stereo not given)	none (no result: HTRA1 inhibitor)
CC1(C)CC(=O)C/C(=N/Nc2nc3ccccc3s2)C1	mABHD4 FP 30 | ABHD4 confirm inactive
COc1ccc(CCN(C)CC(=O)Nc2cc(C)nc3ccccc23)cc1OC	none (no result: HTRA1 inhibitor)
CCOC(=O)Nc1ccc2c(c1)[C@]1(CC(=O)N(CC(C)C)C1c1ccccc1)C(=O)N2C (stereo not given in full)	none (no result: HTRA1 inhibitor, TCR CD3 inh)
O=C(NCCc1ccc(Cl)cc1)c1ccc2c(=O)[nH]c3c(C(=O)NCC4CCCO4)sc(=S)n3c2c1 (stereo not given)	mABHD4 FP 35.7 (no result: HTRA1 inhibitor) | ABHD4 confirm 33.0
CC(=O)c1ccccc1NC(=O)c1cc(S(=O)(=O)N2CCOCC2)ccc1N1CCCC1	none
O=S1(=O)c2ccc(N3CCN(Cc4ccccc4F)CC3)cc2Oc2ccccc2CN1Cc1cn(Cc2cccc(C(F)(F)F)c2)nn1	none (no result: HTRA1 inhibitor, TCR CD3 inh)
CCCCCCCOC(=O)C[N+](C)(C)CCOC1CC2CCC1(C)C2(C)C (stereo not given)	mABHD4 FP 38 | ABHD4 confirm 50
O=C(Nc1nc(-c2ccccn2)cs1)c1cccc(S(=O)(=O)N2CCOCC2)c1	none
CC(c1ccccc1)N1CC[C@H]2C=CC[C@@H](C(=O)Nc3cccc(Cl)c3)[C@H]2C1=O (stereo not given in full)	none (no result: HTRA1 inhibitor, TCR CD3 inh)
Cc1nc(C)c(-c2csc(Nc3ccc(O)c(C(=O)O)c3)n2)s1	mABHD4 FP 45 | ABHD4 confirm 31
C[C@H](c1ccccc1)N1C[C@H](COCc2ccccc2)Oc2cc(N3CC[C@@H](O)C3)ccc2S1(=O)=O	none (no result: HTRA1 inhibitor)
Oc1cccc(Nc2c3ccccc3nc3ccccc23)c1	none
COC(=O)C1=C(C)N(Cc2cccc(C(F)(F)F)c2)C(=NCc2ccc3c(c2)OCO3)NC1c1ccc(Cl)cc1 (stereo not given)	mABHD4 FP 39.9 (no result: HTRA1 inhibitor) | ABHD4 confirm 82.2
COC(=O)CCCC1=CC2=CC(=O)C(C)(OC(=O)c3cccs3)C(=O)C2=CN1Cc1ccco1 (stereo not given)	mABHD4 FP 32 | ABHD4 confirm inactive
CC(C)(C)/C(O)=C/c1nc2cc(Cl)ccc2oc1=O	mABHD4 FP 32 | ABHD4 confirm inactive
COc1cccc(/C=N/Nc2nccnc2Cl)c1O	mABHD4 FP 30 | ABHD4 confirm 41
CCOC(=O)[C@]12CCCC=C1N(Cc1ccccc1)C(=O)[C@H](CC(=O)NCc1cccc3ccccc13)C2	none (no result: HTRA1 inhibitor)
CC1CCCN(S(=O)(=O)c2cccc(C(=O)OCC(=O)N(C)Cc3c(F)cccc3Cl)c2)C1 (stereo not given)	none
CCOC(=O)C1=C[C@@H](c2ccccc2)N(S(=O)(=O)c2ccc(C)cc2)[C@H]1c1ccccc1Cl	none (no result: HTRA1 inhibitor)
COc1ccc(S(=O)(=O)N2CCC(NC(=O)c3ccccc3)CC2)cc1	mABHD4 FP 39.3 | ABHD4 confirm inactive
COCCNC(=O)C1CCCN(C(=O)c2csc3ccccc23)CC1 (stereo not given)	none (no result: HTRA1 inhibitor)
COc1ccc(/C=C/C(=O)Nc2cccnc2Cl)cc1	mABHD4 FP 97.4 | ABHD4 confirm inactive
COC(=O)[C@@H](NCc1ccc(B(O)O)cc1)C(C)C	mABHD4 FP 48.2 | ABHD4 confirm 35.9
O=C(Nc1ccc(Oc2ccccc2)cc1)c1csc([C@H]2C[C@H](O)[C@@H](CO)O2)n1	none (no result: HTRA1 inhibitor)
